# Assay results gathered from unrelated publications.
# Protocols differ between the studies behind these lines.
# Organism: Trypanosoma cruzi
# Observed: parasite growth
# Setting: intracellular, amastigote
Structure (SMILES),technique,cell line,strain,time,quantity,value
c1ccc(C2CCN(c3nc(-c4ccco4)nc4ccccc34)C2)nc1 (stereo not shown),imaging,U2OS,,,IC50,50 µM
COC(=O)c1ccc(NCc2cncn2Cc2ccccc2Cl)cc1-c1ccccc1,,mouse Fibroblast,,,EC50,0.1 to 1 µM
O=C(N[C@H](Cc1c[nH]c2ccccc12)C(=O)Nc1ccncc1)c1ccc(-c2cc(F)ccc2F)cc1F,imaging,C2C12,,72 h,EC50,0.0013 µM
COc1ccc(Nc2nc(-c3ccncc3)nc3ccccc23)cc1,imaging,U2OS,,,IC50,24.5 µM
O=C(N[C@@H](Cc1ccccc1)C(=O)c1nccs1)[C@H](Cc1ccccc1)NC(=O)N1CCOCC1,,,TULAHUEN,,IC50,31.7 µM
O=C(Cn1ccnc1[N+](=O)[O-])NCc1ccccc1,,,TULAHUEN,6 days,EC90,1.64 µM
COC(=O)c1ccc(NCc2cncn2Cc2ccccc2[N+](=O)[O-])cc1-c1ccccc1,,mouse Fibroblast,,,EC50,0.1 to 1 µM
COc1ccc(Nc2nc(-c3ccco3)nc3ccccc23)cc1,imaging,U2OS,,,IC50,11.4 µM
O=C(N[C@@H](Cc1ccccc1)C(=O)c1cn(COCc2ccccc2)nn1)[C@H](Cc1ccccc1)NC(=O)N1CCOCC1,,,TULAHUEN,,IC50,32.2 µM
Cc1ccc2nc(-c3ccc(F)c(F)c3)c(CN3CCC(Cc4ccccc4)CC3)n2c1,,,TULAHUEN,6 days,EC90,4.7 µM
